# Experiment: Dissociation constant, pKa by potentiometric titration method
# Format: physicochemical
# Method in brief: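 Each compound dissolved in ionic-strength-adjusted water (0.15 M), titrated with 0.5 M KOH up to pH 11. Steps capped at 0.2 pH units; each point recorded once drift fell below 0.002 pH/min. Electrode checked in pH 7.00 buffer and calibrated by blank titration daily.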
row,Structure (SMILES),pKa
1,CCCN1CCN(c2ccccc2)CC1,7.96
2,CCCN1CCN(c2cccc(Cl)c2)CC1,7.83
3,CCCN1CCN(c2ccccc2C(F)(F)F)CC1,8.8
4,CCCN1CCN(c2ccccc2C#N)CC1,7.92
5,CCCN1CCN(c2cccc(C)c2)CC1,7.83
6,CCCN1CCN(c2cccc(O)c2)CC1,7.82
7,CCCN1CCN(c2ccc(C#N)cc2)CC1,7.78
8,CCCN1CCN(c2ccc(OC)cc2)CC1,7.88
9,CCCN1CCN(c2cccc(OC)c2)CC1,7.86
10,CCCN1CCN(c2ccccc2C)CC1,8.39
11,CCCN1CCN(c2cccc(C(N)=O)c2)CC1,7.76
12,CCCN1CCN(c2ccccc2[N+](=O)[O-])CC1,7.94
13,CCCN1CCN(c2ccc(O)cc2)CC1,7.92
14,CCCN1CCN(c2ccccc2Cl)CC1,8.07
15,CCCN1CCN(c2ccc(Cl)cc2)CC1,7.83
16,CCCN1CCN(c2ccc([N+](=O)[O-])cc2)CC1,7.59
17,CCCN1CCN(c2cccc(C#N)c2)CC1,7.67
18,CCCN1CCN(c2ccccc2C(N)=O)CC1,8.14
19,CCCN1CCN(c2ccc(C(N)=O)cc2)CC1,7.84
20,CCCN1CCN(c2ccc(C)cc2)CC1,7.92
21,CCCN1CCN(c2ccccc2O)CC1,8.05
22,CCCN1CCN(c2cccc(C(F)(F)F)c2)CC1,7.81
23,CCCN1CCN(c2cccc([N+](=O)[O-])c2)CC1,7.7
24,CCCN1CCN(c2ccc(C(F)(F)F)cc2)CC1,7.84
25,CCCN1CCN(c2ccccc2OC)CC1,8.29

# — ChEMBL document CHEMBL1143328, “Determination of 1-aryl-4-propylpiperazine pKa values: the substituent on aryl modulates basicity” (Bioorg Med Chem, 2009)
